Source: ChEMBL document CHEMBL1140227, “Histone deacetylase inhibitors through click chemistry” (J Med Chem, 2008)

Experiments:
Format in all cases: functional
A549 = experiment: Growth inhibition of human A549 cells at 10 uM relative to control; conditions: values are per cent of control
Method in brief: (§1)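 Single-dose preliminary screen in the NCI human cancer cell line panel, run by the NIH. Percent inhibition of cell line growth was calculated by comparison with untreated samples.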

EKVX = experiment: Growth inhibition of human EKVX cells at 10 uM relative to control; conditions: values are per cent of control; method in brief: as §1
PC-3 = experiment: Growth inhibition of human PC3 cells at 10 uM relative to control; conditions: values are per cent of control; method in brief: as §1
NCI/ADR-RES = experiment: Growth inhibition of human NCI/ADR-RES cells at 10 uM relative to control; conditions: values are per cent of control; method in brief: as §1
cells = conditions: Homo sapiens, Cancer cell lines
Malme-3M = experiment: Growth inhibition of human MALME-3M cells at 10 uM relative to control; conditions: values are per cent of control; method in brief: as §1
SNB-75 = experiment: Growth inhibition of human SNB75 cells at 10 uM relative to control; conditions: values are per cent of control
Method in brief: (§2)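 Single-dose NCI human tumour cell line screen, run by the NIH. Percent inhibition of cell line growth was calculated by comparison with untreated samples.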

SNB-19 = experiment: Growth inhibition of human SNB19 cells at 10 uM relative to control; conditions: values are per cent of control; method in brief: as §1
MDA-MB-231 = experiment: Growth inhibition of human MDA-MB-231 cells at 10 uM relative to control; conditions: values are per cent of control; method in brief: as §1
NCI-H522 = experiment: Growth inhibition of human NCI-H522 cells at 10 uM relative to control; conditions: values are per cent of control; method in brief: as §1
HL-60(TB) = experiment: Growth inhibition of human HL-60(TB) cells at 10 uM relative to control; conditions: read-out: INH
Method in brief: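 Single-dose cell line screen run by the NCI (NIH) in its human cancer cell line panel, which includes the leukemia line HL-60(TB). Percent growth inhibition was calculated by comparison with untreated samples.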

HCC 2998 = experiment: Growth inhibition of human HCC2998 cells at 10 uM relative to control; conditions: values are per cent of control; method in brief: as §1
MCF7 = experiment: Growth inhibition of human MCF7 cells at 10 uM relative to control; conditions: values are per cent of control; method in brief: as §1
SK-MEL-2 = experiment: Growth inhibition of human SK-MEL-2 cells at 10 uM relative to control; conditions: values are per cent of control; method in brief: as §1
CCRF-CEM = experiment: Growth inhibition of human CCRF-CEM cells at 10 uM relative to control; conditions: values are per cent of control; method in brief: as §1
SF-268 = experiment: Growth inhibition of human SF268 cells at 10 uM relative to control; conditions: values are per cent of control; method in brief: as §1
IGROV-1 = experiment: Growth inhibition of human IGROV1 cells at 10 uM relative to control; conditions: values are per cent of control; method in brief: as §1
U-251 = experiment: Growth inhibition of human U251 cells at 10 uM relative to control; conditions: values are per cent of control; method in brief: as §2
[1] = Growth inhibition of human RPMI8266 cells at 10 uM relative to control; conditions: values are per cent of control; method in brief: as §1
NCI-H23 = experiment: Growth inhibition of human NCI-H23 cells at 10 uM relative to control; conditions: values are per cent of control; method in brief: as §1
COLO 205 = experiment: Growth inhibition of human COLO205 cells at 10 uM relative to control; conditions: values are per cent of control; method in brief: as §1
ACHN = experiment: Growth inhibition of human ACHN cells at 10 uM relative to control; conditions: values are per cent of control; method in brief: as §1
NCI-H322M = experiment: Growth inhibition of human NCI-H322M cells at 10 uM relative to control; conditions: values are per cent of control; method in brief: as §1
MOLT-4 = experiment: Growth inhibition of human MOLT4 cells at 10 uM relative to control; conditions: values are per cent of control; method in brief: as §1
UO-31 = experiment: Growth inhibition of human UO31 cells at 10 uM relative to control; conditions: values are per cent of control; method in brief: as §2
SF-539 = experiment: Growth inhibition of human SF539 cells at 10 uM relative to control; conditions: values are per cent of control; method in brief: as §1
NCI-H460 = experiment: Growth inhibition of human NCI-H460 cells at 10 uM relative to control; conditions: values are per cent of control; method in brief: as §1

SMILES: O=C(Cn1cc(C(=O)NO)nn1)c1ccccc1
- growth, % of control at 10 µM (A549): 103%
- growth, % of control at 10 µM (EKVX): 108%
- growth, % of control at 10 µM (PC-3): 82.1%
- growth, % of control at 10 µM (NCI/ADR-RES): 91.3%
- inhibition at 10 µM (cells): > 95%
- growth, % of control at 10 µM (Malme-3M): 107%
- growth, % of control at 10 µM (SNB-75): 117%
- growth, % of control at 10 µM (SNB-19): 95.9%
- growth, % of control at 10 µM (MDA-MB-231): 101%
- growth, % of control at 10 µM (NCI-H522): 99.2%
- growth, % of control at 10 µM (HL-60(TB)): 136%
- growth, % of control at 10 µM (HCC 2998): 107%
- growth, % of control at 10 µM (MCF7): 112%
- growth, % of control at 10 µM (SK-MEL-2): -26.8%
- growth, % of control at 10 µM (CCRF-CEM): 92.1%
- growth, % of control at 10 µM (SF-268): 104%
- growth, % of control at 10 µM (IGROV-1): 100%
- growth, % of control at 10 µM (U-251): 96.9%
- growth, % of control at 10 µM [1]: 79.8%
- growth, % of control at 10 µM (NCI-H23): 110%
- growth, % of control at 10 µM (COLO 205): 123%
- growth, % of control at 10 µM (ACHN): 99.2%
- growth, % of control at 10 µM (NCI-H322M): 95.9%
- growth, % of control at 10 µM (MOLT-4): 110%
- growth, % of control at 10 µM (UO-31): 84.7%
- growth, % of control at 10 µM (SF-539): 118%
- growth, % of control at 10 µM (NCI-H460): 120%
